pKi: −log10 of the molar value. One block for each molecule: values may come before it.
Columns and labels:
[1] = molecular target: T1, GABA-A receptor; anion channel (Bos taurus) (UniProt P10063+P08220+P20237+P08219+P10064+P22300); test: Percentage inhibition of [3H]Ro-151788 binding to GABA-A benzodiazepine receptor in bovine brain membrane at 10 uM; format: cell membranes
In short: (§1)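 Washed bovine cerebral cortex membranes, with endogenous GABA removed by Triton X-100/37 °C washes, incubated with ~0.2 nM [3H]Ro15-1788 (Kd 0.60 nM) in 50 mM Tris-citrate pH 7.4 for 90 min at 0 °C, then filtered. Nonspecific binding defined with 10 μM diazepam. Screening at 10 μM; Ki from IC50 by Cheng–Prusoff; five determinations, mean ± SEM.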

Mus musculus [2] = test: (§2) Anticonvulsant activity against MES-induced hindlimb extension at 30 mg/kg dose; format: ADME, organism-based; parameters: dose 30 mg/kg; conditions: in vivo
In short: (§3)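 Male Swiss-Webster mice (22–26 g) received drug in 1% CMC (10 mL/kg) 30 min before maximal electroshock through transcorneal electrodes (40 mA, 50 Hz, 0.2 s). The end point was tonic hindlimb extension, and lethality was also noted. The incidence of non-convulsing mice was analysed by χ² test.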

Mus musculus [3] = test: Antianxiety activity was measured based on light/dark box thus calculated % time in light of mice at 100 mg/kg dose; format: functional
In short: (§4)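 Male Swiss-Webster mice, 22–26 g, dosed orally with drug or 1% CMC vehicle (10 mL/kg), placed 30 min later in the centre of the lit side of a two-compartment light/dark box (60-W bulb 400 mm above the white floor). Time in the lit side and number of crossings counted over 5 min. Student's t-test.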

Mus musculus [4] = test: as §2; format: functional
Mus musculus [5] = test: Muscle relaxant effect measured by rotarod test at 300 mg/Kg dose in mice; format: functional
In short: (§5)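 Motor coordination on the rota rod in male Swiss-Webster mice (22–26 g) after oral dosing in 1% CMC (10 mL/kg), tested 30 min post-dose. Student's t-test.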

Mus musculus [6] = test: (§6) Anticonvulsant activity against MES-induced hindlimb extension at 300 mg/kg dose; format: functional
[7] = molecular target: GABA-A receptor; anion channel; test: Displacement of [3H]Ro-151788 from GABA-A benzodiazepine receptor of bovine brain membranes; format: cell membranes, Bos taurus; in short: as §1
Mus musculus [8] = test: Antianxiety activity was measured based on light/dark box thus calculated no of crosses of mice at 10 mg/kg dose; format: functional; in short: as §4
Mus musculus [9] = test: Muscle relaxant effect measured by rotarod test at 100 mg/Kg dose in mice; format: functional; in short: as §5
[10] = molecular target: T1, GABA-A receptor; anion channel (Bos taurus); test: The GABA ratio (GR) = IC50 compound + 10 uM GABA, performed in five independent experiments was calculated for the compound.; format: protein-complex assay
In short: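 [3H]Ro15-1788 displacement from GABA-depleted bovine cortex membranes (0.2 nM ligand, 90 min, 0 °C, Tris-citrate pH 7.4). IC50 measured without and with 10 μM GABA and the ratio taken; five independent experiments.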

Mus musculus [11] = test: Antianxiety activity was measured based on light/dark box thus calculated % time in light of mice at 10 mg/kg dose; format: functional; in short: as §4
Mus musculus [12] = test: Anticonvulsant activity against PTZ induced atacks at 100 mg/kg dose; format: functional
Mus musculus [13] = test: Antianxiety activity was measured based on light/dark box thus calculated no of crosses of mice at 30 mg/kg dose; format: functional; in short: as §4
Mus musculus [14] = test: as §6; format: ADME, organism-based; parameters: dose 300 mg/kg; conditions: in vivo; in short: as §3
Mus musculus [15] = test: Antianxiety activity was measured based on light/dark box thus calculated no of crosses of mice at 3 mg/kg dose; format: functional; in short: as §4
Mus musculus [16] = test: Anticonvulsant activity against PTZ induced atacks at 300 mg/kg dose; format: functional
Mus musculus [17] = test: Muscle relaxant effect measured by rotarod test at 30 mg/Kg dose in mice; format: functional; in short: as §5
Mus musculus [18] = test: Antianxiety activity was measured based on light/dark box thus calculated % time in light of mice at 30 mg/kg dose; format: functional; in short: as §4
Mus musculus [19] = test: (§7) Anticonvulsant activity against MES-induced hindlimb extension at 100 mg/kg dose; format: functional
Mus musculus [20] = test: Anticonvulsant activity against PTZ induced atacks at 30 mg/kg dose; format: functional
Mus musculus [21] = test: as §7; format: organism-based; parameters: dose 100 mg/kg; conditions: in vivo; in short: as §3
Mus musculus [22] = test: Antianxiety activity was measured based on light/dark box thus calculated % time in light of mice at 3 mg/kg dose; format: functional; in short: as §4
Mus musculus [23] = test: Antianxiety activity was measured based on light/dark box thus calculated no of crosses of mice at 100 mg/kg dose; format: functional; in short: as §4
Mus musculus [24] = test: Anticonvulsant activity against PTZ induced attacks at 30 mg/kg dose 13d and 100 mg/kg Flumazenil; format: functional
In short: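 Male Swiss-Webster mice (22–26 g) received drug in 1% CMC (10 mL/kg) 30 min before the test, or flumazenil 40 min before. Pentylenetetrazole was then given at 75 mg/kg sc, and generalized tonic-clonic seizures were scored over the following 30 min. The incidence of non-convulsing mice was analysed by χ² test.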

Mus musculus [25] = test: Muscle relaxant effect measured by rotarod test at 30 mg/kg dose 13d and 100 mg/kg Flumazenil; format: functional
Mus musculus [26] = test: (§8) Anticonvulsant activity against MES-induced hindlimb extension at 10 mg/kg dose; format: ADME, organism-based; parameters: dose 10 mg/kg; conditions: in vivo; in short: as §3
Mus musculus [27] = test: Muscle relaxant effect measured by rotarod test at 10 mg/Kg dose in mice; format: functional; in short: as §5
Mus musculus [28] = test: Anticonvulsant activity against PTZ induced attacks at 10 mg/kg dose; format: functional
Mus musculus [29] = test: as §8; format: functional

inhibition [1]: 66%
Compound: [O-][n+]1nc2c(-c3cnoc3)cnn2c2cc(Cl)ccc21

inhibition [1]: 15.2%
Compound: Cc1n[nH]c(-c2cnn3c2n[n+]([O-])c2ccc(Cl)cc23)n1

inhibition [1]: 0%
Compound: Cn1cnc(-c2cnn3c2n[n+]([O-])c2ccc(Cl)cc23)n1

Compound: [O-][n+]1nc2c(-c3cccs3)cnn2c2cc(Cl)ccc21
Lethality (Mus musculus [2]): 18.2%
inhibition [1]: 82%
Time in flight (Mus musculus [3]): 114.5%
Extension (Mus musculus [4]): 0%
No. of falls (Mus musculus [5]): 0.2
Extension (Mus musculus [6]): 0%
pKi [7]: 7.99
No. of crosses (Mus musculus [8]): 20
No. of falls (Mus musculus [9]): 0.08
GR [10]: 1.54
Time in flight (Mus musculus [11]): 122.2%
Atttacks (Mus musculus [12]): 16.6%
No. of crosses (Mus musculus [13]): 17.6
Lethality (Mus musculus [14]): 8.3%
No. of crosses (Mus musculus [15]): 15
Atttacks (Mus musculus [16]): 12.5%
No. of falls (Mus musculus [17]): 0
Time in flight (Mus musculus [18]): 11.5%
Extension (Mus musculus [19]): 0%
Atttacks (Mus musculus [20]): 10%
Lethality (Mus musculus [21]): 20%
Time in flight (Mus musculus [22]): 88.9%
No. of crosses (Mus musculus [23]): 18.4

Compound: CCOC(=O)c1ncn2c1CN(C)C(=O)c1cc(F)ccc1-2.[O-][n+]1nc2c(-c3ccsc3)cnn2c2cc(Cl)ccc21
Attacks (Mus musculus [24]): 36.4%
No. of falls (Mus musculus [25]): 0.64

Compound: CCOC(=O)c1cnn2c1n[n+]([O-])c1ccc(Cl)cc12
Lethality (Mus musculus [2]): 22.2%
inhibition [1]: 99.8%
Time in flight (Mus musculus [3]): 124.6%
Extension (Mus musculus [4]): 0%
No. of falls (Mus musculus [5]): 0.33
pKi [7]: 7.46
No. of falls (Mus musculus [9]): 0.5
GR [10]: 1.91
Atttacks (Mus musculus [12]): 28.1%
No. of crosses (Mus musculus [13]): 19.1
Time in flight (Mus musculus [18]): 106.2%
Extension (Mus musculus [19]): 0%
Atttacks (Mus musculus [20]): 15%
Lethality (Mus musculus [21]): 0%
No. of crosses (Mus musculus [23]): 15.2

inhibition [1]: 44.4%
Compound: [O-][n+]1nc2c(-c3nc[nH]n3)cnn2c2cc(Cl)ccc21

inhibition [1]: 58.5%
Compound: C/C(=N\C(=O)c1cnn2c1n[n+]([O-])c1ccc(Cl)cc12)N(C)C

Compound: [O-][n+]1nc2c(-c3ccsc3)cnn2c2cc(Cl)ccc21
Lethality (Mus musculus [2]): 22.2%
Lethality (Mus musculus [26]): 28.6%
No. of falls (Mus musculus [27]): 0.43
inhibition [1]: 100%
Time in flight (Mus musculus [3]): 107.4%
Extension (Mus musculus [4]): 33.3%
pKi [7]: 7.44
No. of crosses (Mus musculus [8]): 16.3
No. of falls (Mus musculus [9]): 0.15
GR [10]: 1.23
Time in flight (Mus musculus [11]): 94.2%
Atttacks (Mus musculus [12]): 46.1%
No. of crosses (Mus musculus [13]): 19
No. of falls (Mus musculus [17]): 0.08
Time in flight (Mus musculus [18]): 104.3%
Extension (Mus musculus [19]): 27.3%
Atttacks (Mus musculus [28]): 18.2%
Atttacks (Mus musculus [20]): 61.5%
Lethality (Mus musculus [21]): 18.2%
Extension (Mus musculus [29]): 14.3%
No. of crosses (Mus musculus [23]): 15.3

inhibition [1]: 0%
Compound: O=C(N/C=N/O)c1cnn2c1n[n+]([O-])c1ccc(Cl)cc12

inhibition [1]: 0%
Compound: Cc1nc(-c2cnn3c2n[n+]([O-])c2ccc(Cl)cc23)nn1C
